ChEMBL document CHEMBL1156759, “Identification and optimization of inhibitors of Trypanosomal cysteine proteases: cruzain, rhodesain, and TbCatB” (J Med Chem, 2010)
Calls of active or inactive are those of the source. The rule behind the calls is not given here.

Columns and labels:
Cruzipain [1] = biological target: T1, Cruzipain (Trypanosoma cruzi, UniProt P25779); test: Inhibition of recombinant Trypanosoma cruzi cruzain after 5 mins by spectrofluorimetric analysis
Outline: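 Recombinant cruzain at 4 nM (activated procruzain, anion-exchange purified) in 100 mM sodium acetate pH 5.5, 5 mM DTT, 0.001% Triton X-100. Preincubated 5 min at room temperature with compound in DMSO, then Z-Phe-Arg-AMC 10 μM. Fluorescence rate read at ex 355/em 460 nm; DMSO controls; IC50 by curve fitting.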

Cruzipain [2] = biological target: T1, Cruzipain; test: Competitive inhibition of recombinant Trypanosoma cruzi cruzain by Lineweaver-Burke plot analysis
[3] = Inhibition of recombinant Trypanosoma brucei rhodesain after 5 mins by spectrofluorimetric analysis
Outline: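 Recombinant rhodesain, 4 nM, preincubated 5 min at room temperature with compound (DMSO) in 100 mM sodium acetate pH 5.5, 5 mM DTT, 0.001% Triton X-100. Reaction started with 10 μM Z-Phe-Arg-AMC; rate of AMC fluorescence increase read at ex 355/em 460 nm. IC50 from curve fitting; DMSO-only wells as positive control.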

[4] = Inhibition of recombinant Trypanosoma brucei cathepsin B after 5 mins by spectrofluorimetric analysis
Outline: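 Recombinant TbCatB at 258 nM in 100 mM sodium acetate pH 5.5, 5 mM DTT, 0.001% Triton X-100, preincubated with compound in DMSO for 5 min at room temperature. Z-Phe-Arg-AMC 10 μM added to start. Rate of fluorescence rise read at ex 355/em 460 nm; DMSO control wells; IC50 from curve fitting.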

Cathepsin K = biological target: T2, Cathepsin K (Homo sapiens, UniProt P43235); test: Inhibition of human Cathepsin K/O2
T2 sequence (P43235 whole entry): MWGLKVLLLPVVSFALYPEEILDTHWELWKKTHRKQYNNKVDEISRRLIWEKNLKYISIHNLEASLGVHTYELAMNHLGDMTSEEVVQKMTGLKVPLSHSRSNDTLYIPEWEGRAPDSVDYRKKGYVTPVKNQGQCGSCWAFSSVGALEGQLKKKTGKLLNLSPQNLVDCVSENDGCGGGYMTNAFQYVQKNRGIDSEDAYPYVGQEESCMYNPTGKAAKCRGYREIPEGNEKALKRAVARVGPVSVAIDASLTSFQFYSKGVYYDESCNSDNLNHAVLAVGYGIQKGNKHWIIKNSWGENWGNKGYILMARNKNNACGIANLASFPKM
Outline: (§1)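 Profiling panel run externally as 10-dose, 3-fold serial dilutions of compound. Protease activity followed as a time course of fluorescence increase from a fluorescently labeled peptide substrate. The initial linear slope (signal/min) was analysed.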

Pro-cathepsin H = biological target: T3, Pro-cathepsin H (Homo sapiens, UniProt P09668); test: Inhibition of human Cathepsin H; outline: as §1
T3 sequence (P09668 whole entry): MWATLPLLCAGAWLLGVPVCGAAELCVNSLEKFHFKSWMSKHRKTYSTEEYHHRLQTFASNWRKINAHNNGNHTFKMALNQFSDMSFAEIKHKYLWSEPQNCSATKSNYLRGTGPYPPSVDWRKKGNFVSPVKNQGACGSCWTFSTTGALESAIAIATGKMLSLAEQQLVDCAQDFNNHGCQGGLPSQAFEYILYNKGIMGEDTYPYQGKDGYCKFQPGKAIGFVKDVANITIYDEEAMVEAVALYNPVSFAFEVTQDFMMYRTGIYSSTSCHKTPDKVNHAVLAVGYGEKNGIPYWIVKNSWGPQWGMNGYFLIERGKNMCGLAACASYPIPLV

Cathepsin B = Cathepsin B (Homo sapiens, UniProt P07858); test: Inhibition of human Cathepsin B; outline: as §1
Beta-secretase 1 = Beta-secretase 1 (Homo sapiens, UniProt P56817); test: Inhibition of human BACE1; outline: as §1
Kallikrein-4 = Kallikrein-4 (Homo sapiens, UniProt Q9Y5K2); test: Inhibition of human Kallikrein 4; outline: as §1
Mus musculus = species on record: Mus musculus; test: Toxicity in mouse; assay type: organism-based; details: in vivo
[5] = biological target: Matrix metalloproteinase-14 (Homo sapiens, UniProt P50281); test: Inhibition of human MMP14; outline: as §1
Cathepsin S = Cathepsin S (Homo sapiens, UniProt P25774); test: Inhibition of human Cathepsin S; outline: as §1
Cruzipain [6] = biological target: T1, Cruzipain; test: Inhibition of Trypanosoma cruzi cruzain after 15 mins; details: read-out: IC50
Outline: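 Cruzain at 1.5 nM final in 100 mM acetate pH 5.5, 5 mM DTT, 0.01% Triton X-100; compounds as serial 2-fold dilutions pin-transferred in DMSO. 15 min room-temperature preincubation, then Z-FR-AMC 2 μM final. Kinetic fluorescence read at ex 340/em 450 nm. Percent inhibition from the first 60 s signal change versus no-enzyme and uninhibited controls (48 wells each).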

Papain = biological target: T4, Papain (Carica papaya, UniProt P00784); test: Inhibition of papaya papain; outline: as §1
T4 sequence (P00784 whole entry): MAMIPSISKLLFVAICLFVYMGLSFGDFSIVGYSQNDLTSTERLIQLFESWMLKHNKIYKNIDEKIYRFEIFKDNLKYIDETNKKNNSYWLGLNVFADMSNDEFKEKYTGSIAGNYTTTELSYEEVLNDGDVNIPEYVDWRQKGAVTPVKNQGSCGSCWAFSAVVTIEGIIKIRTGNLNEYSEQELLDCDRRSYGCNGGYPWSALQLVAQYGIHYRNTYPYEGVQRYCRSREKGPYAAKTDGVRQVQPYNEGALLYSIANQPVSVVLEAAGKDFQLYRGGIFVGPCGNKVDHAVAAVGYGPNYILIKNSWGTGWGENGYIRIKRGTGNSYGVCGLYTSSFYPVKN

Dipeptidyl peptidase 1 = Dipeptidyl peptidase 1 (Homo sapiens, UniProt P53634); test: Inhibition of human Cathepsin C; outline: as §1
Cathepsin Z = Cathepsin Z (Homo sapiens, UniProt Q9UBR2); test: Inhibition of human Cathepsin X/Z; outline: as §1
Trypanosoma cruzi = test: Antitrypanosomal activity against Trypanosoma cruzi Y trypomastigotes infected in mouse J774 cells at 10 uM after 27 days medium replaced every 48 hrs; assay type: functional, organism-based
Outline: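 Irradiated (1000 rad) J774 macrophages plated overnight, infected 2 h with Y strain trypomastigotes, parasites removed, then cultured in RPMI-1640 with compound (n = 3); untreated infected and 10 μM K777 controls per experiment. Medium replaced every 48 h over 27 days; daily phase-contrast microscopy (400×) for free trypomastigotes and host toxicity; cultures kept 14 further days to confirm cure.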

[7] = Inhibition of human Proteinase A; outline: as §1
Proteinase K = Proteinase K (Engyodontium album, UniProt P06873); test: Inhibition of human Proteinase K; parameters: species or system Parengyodontium album; outline: as §1
Canis familiaris = species on record: Canis familiaris; test: Toxicity in dog; assay type: organism-based, Canis lupus familiaris; details: in vivo
Caspase-4 = Caspase-4 (Homo sapiens, UniProt P49662); test: Inhibition of human Caspase 4; outline: as §1
Cathepsin L2 = biological target: T5, Cathepsin L2 (Homo sapiens, UniProt O60911); test: Inhibition of human Cathepsin V; outline: as §1
T5 sequence (O60911 whole entry): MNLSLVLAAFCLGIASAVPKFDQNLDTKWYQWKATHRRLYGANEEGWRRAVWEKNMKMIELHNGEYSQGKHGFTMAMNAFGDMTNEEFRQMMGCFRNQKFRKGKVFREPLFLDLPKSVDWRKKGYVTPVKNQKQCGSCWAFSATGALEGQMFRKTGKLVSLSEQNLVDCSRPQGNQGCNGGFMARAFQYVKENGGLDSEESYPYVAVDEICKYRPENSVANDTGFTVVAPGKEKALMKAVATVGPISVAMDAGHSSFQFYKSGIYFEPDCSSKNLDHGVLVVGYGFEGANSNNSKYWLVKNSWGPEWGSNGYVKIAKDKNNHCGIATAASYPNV

[8] = biological target: Disintegrin and metalloproteinase domain-containing protein 17 (Homo sapiens, UniProt P78536); test: Inhibition of human TACE; outline: as §1
Rattus norvegicus = species on record: Rattus norvegicus; test: Toxicity in rat; assay type: organism-based; details: in vivo
Procathepsin L = Procathepsin L (Homo sapiens, UniProt P07711); test: Inhibition of human Cathepsin L; outline: as §1
[9] = Inhibition of human CCC1s; outline: as §1
Caspase-1 = Caspase-1 (Homo sapiens, UniProt P29466); test: Inhibition of human Caspase 1; outline: as §1
Neutrophil elastase = Neutrophil elastase (Homo sapiens, UniProt P08246); test: Inhibition of human Elastase; outline: as §1
Cathepsin G = Cathepsin G (Homo sapiens, UniProt P08311); test: Inhibition of human Cathepsin G; outline: as §1
[10] = Inhibition of human Chymotrypsin; outline: as §1

Procathepsin L, sequence (P07711 whole entry): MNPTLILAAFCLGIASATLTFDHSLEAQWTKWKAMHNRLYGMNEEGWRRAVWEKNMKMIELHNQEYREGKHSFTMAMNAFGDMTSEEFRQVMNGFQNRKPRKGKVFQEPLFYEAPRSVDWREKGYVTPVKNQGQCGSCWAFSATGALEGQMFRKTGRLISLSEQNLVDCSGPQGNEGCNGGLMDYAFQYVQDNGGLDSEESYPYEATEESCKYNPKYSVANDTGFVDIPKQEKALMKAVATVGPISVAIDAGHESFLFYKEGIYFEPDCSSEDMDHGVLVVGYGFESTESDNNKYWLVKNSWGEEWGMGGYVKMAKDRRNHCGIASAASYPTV
T1 sequence (P25779 whole entry): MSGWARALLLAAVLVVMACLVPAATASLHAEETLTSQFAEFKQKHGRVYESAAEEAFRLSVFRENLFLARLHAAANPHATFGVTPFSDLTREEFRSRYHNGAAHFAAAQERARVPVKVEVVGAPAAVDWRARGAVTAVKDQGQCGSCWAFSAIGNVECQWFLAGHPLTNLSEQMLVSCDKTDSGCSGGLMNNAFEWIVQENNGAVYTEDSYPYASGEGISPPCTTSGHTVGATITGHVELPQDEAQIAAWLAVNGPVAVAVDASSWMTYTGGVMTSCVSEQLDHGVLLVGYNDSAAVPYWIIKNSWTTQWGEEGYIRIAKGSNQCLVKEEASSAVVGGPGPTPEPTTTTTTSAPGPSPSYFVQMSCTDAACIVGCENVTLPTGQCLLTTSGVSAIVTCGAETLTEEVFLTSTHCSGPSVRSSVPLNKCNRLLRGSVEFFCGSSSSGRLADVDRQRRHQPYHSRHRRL
Kallikrein-4, sequence (Q9Y5K2 whole entry): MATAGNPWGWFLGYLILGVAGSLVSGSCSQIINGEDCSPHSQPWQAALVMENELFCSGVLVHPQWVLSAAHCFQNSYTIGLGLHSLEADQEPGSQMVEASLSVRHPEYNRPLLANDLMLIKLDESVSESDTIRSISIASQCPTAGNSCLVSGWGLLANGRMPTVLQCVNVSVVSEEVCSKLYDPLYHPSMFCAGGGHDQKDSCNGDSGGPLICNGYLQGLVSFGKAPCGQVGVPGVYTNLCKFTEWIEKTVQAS
Cathepsin S, sequence (P25774 whole entry): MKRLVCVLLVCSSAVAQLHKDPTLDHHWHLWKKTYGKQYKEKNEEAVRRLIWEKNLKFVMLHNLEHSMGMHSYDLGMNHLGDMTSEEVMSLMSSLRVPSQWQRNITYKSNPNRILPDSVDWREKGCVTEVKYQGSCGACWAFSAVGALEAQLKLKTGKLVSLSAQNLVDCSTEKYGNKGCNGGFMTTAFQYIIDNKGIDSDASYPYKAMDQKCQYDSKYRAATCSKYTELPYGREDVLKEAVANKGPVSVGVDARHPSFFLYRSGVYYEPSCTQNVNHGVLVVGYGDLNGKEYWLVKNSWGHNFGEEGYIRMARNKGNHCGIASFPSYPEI
Cathepsin Z, sequence (Q9UBR2 whole entry): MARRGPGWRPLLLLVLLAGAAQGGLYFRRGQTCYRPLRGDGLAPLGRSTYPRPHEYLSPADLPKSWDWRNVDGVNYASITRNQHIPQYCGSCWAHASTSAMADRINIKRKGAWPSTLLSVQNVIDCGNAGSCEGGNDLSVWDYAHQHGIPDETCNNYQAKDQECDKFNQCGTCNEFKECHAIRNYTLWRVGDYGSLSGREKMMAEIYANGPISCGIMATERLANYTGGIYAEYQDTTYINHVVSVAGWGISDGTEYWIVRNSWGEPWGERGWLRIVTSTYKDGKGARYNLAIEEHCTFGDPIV
Dipeptidyl peptidase 1, sequence (P53634 25-134 limits assumed): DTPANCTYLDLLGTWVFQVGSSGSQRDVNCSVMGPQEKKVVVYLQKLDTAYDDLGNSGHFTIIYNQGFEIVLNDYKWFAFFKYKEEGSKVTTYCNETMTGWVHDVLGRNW
Dipeptidyl peptidase 1, sequence (P53634 231-394 limits assumed): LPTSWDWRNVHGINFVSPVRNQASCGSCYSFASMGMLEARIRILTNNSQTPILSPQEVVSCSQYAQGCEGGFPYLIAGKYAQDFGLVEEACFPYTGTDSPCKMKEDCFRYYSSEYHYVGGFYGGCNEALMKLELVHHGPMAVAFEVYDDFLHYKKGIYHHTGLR
Dipeptidyl peptidase 1, sequence (P53634 395-463 limits assumed): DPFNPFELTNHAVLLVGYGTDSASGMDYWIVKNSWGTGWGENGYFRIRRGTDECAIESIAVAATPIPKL
Proteinase K, sequence (P06873 whole entry): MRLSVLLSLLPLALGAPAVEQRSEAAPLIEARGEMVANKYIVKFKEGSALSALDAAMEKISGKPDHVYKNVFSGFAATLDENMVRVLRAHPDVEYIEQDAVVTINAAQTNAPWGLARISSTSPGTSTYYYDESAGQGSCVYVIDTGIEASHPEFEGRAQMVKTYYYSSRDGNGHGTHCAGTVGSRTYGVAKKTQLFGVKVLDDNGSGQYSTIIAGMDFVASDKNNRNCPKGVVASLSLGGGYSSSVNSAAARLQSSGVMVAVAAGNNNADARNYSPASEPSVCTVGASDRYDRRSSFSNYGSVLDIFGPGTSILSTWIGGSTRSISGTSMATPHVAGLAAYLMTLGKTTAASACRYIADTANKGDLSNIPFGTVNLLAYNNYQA
Caspase-1, sequence (P29466 120-297 limits assumed): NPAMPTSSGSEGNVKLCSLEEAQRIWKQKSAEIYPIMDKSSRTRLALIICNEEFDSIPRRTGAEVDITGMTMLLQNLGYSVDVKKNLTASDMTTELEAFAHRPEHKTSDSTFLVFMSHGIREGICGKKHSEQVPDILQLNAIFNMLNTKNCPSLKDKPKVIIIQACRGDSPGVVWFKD
Caspase-1, sequence (P29466 317-404 limits assumed): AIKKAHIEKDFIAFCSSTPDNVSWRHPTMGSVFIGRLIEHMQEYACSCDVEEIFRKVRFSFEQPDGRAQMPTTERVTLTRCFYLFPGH
Beta-secretase 1, sequence (P56817 whole entry): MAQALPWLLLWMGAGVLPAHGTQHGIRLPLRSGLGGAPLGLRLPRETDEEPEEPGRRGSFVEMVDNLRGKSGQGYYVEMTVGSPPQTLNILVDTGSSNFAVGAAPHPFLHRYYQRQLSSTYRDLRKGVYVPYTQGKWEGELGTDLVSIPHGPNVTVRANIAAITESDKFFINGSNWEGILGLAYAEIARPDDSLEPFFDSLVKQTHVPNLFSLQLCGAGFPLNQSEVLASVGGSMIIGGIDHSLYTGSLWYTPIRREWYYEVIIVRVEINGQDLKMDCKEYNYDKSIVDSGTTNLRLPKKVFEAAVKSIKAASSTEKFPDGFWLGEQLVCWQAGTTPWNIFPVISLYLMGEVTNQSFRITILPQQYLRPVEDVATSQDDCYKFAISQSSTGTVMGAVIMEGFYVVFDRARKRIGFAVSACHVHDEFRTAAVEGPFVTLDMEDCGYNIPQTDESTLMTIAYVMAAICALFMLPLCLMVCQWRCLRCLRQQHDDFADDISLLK
Caspase-4, sequence (P49662 81-270 limits assumed): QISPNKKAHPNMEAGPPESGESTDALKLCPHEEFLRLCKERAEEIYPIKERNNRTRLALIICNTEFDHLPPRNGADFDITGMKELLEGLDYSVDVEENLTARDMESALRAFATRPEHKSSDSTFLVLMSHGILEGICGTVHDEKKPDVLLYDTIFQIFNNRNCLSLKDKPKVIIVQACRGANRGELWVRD
Caspase-4, sequence (P49662 290-377 limits assumed): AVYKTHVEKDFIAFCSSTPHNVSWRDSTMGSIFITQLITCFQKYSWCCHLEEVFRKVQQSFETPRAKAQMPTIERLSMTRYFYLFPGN
Cathepsin G, sequence (P08311 whole entry): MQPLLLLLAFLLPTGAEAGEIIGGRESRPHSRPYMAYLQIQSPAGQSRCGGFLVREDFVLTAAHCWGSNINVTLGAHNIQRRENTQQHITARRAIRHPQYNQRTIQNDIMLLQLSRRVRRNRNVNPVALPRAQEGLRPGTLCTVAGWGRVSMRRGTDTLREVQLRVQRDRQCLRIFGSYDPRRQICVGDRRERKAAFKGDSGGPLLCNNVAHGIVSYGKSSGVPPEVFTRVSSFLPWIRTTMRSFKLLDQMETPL
Neutrophil elastase, sequence (P08246 whole entry): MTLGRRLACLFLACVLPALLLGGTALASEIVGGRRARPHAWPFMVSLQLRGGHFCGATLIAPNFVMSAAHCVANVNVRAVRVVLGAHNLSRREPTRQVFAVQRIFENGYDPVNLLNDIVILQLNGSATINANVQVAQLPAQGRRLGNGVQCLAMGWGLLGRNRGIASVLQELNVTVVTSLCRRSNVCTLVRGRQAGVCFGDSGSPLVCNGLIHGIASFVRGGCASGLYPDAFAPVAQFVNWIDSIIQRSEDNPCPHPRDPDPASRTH
Disintegrin and metalloproteinase domain-containing protein 17, sequence (P78536 whole entry, the tested form may be a part): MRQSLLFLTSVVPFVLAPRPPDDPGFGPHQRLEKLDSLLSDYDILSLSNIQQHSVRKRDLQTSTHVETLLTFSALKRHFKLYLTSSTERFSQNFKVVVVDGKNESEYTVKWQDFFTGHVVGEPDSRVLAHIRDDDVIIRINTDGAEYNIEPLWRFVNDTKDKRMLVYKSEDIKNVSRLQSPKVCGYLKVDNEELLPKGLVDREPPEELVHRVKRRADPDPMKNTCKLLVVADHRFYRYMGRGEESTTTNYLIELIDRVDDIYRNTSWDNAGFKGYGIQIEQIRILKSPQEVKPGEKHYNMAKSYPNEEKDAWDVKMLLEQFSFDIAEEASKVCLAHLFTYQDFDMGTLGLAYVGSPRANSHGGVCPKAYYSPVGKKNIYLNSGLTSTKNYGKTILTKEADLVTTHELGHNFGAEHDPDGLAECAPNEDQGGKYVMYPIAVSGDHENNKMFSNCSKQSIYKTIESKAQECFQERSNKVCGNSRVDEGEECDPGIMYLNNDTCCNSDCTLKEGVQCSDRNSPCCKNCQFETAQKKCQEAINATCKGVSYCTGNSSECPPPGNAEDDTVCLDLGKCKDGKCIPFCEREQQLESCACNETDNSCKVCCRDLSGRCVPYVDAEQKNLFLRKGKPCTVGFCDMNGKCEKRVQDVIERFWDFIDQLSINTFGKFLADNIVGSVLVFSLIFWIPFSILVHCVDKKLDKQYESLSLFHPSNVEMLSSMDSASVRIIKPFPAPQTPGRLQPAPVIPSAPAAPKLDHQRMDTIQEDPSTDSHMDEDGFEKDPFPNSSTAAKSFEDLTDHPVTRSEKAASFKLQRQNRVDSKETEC

SMILES | IC50 (Cruzipain [1]) [nM] | IC50 [3] [nM] | IC50 [4] [nM] | IC50 (Cathepsin K) [nM] | IC50 (Pro-cathepsin H) [nM] | IC50 (Kallikrein-4) [nM] | Activity (Mus musculus) | IC50 [5] [nM] | IC50 (Cathepsin S) [nM] | IC50 (Cruzipain [6]) [nM] | IC50 (Papain) [nM] | IC50 (Dipeptidyl peptidase 1) [nM] | IC50 (Cathepsin Z) [nM] | Activity (Canis familiaris) | IC50 (Cathepsin L2) [nM] | Activity (Rattus norvegicus) | IC50 (Procathepsin L) [nM] | further results
N#Cc1nc(N)nc(N(c2ccccc2)c2ccccc2)n1 | 70 | > 10000 | > 1000 |  |  |  |  |  |  |  |  |  |  |  |  |  |  | Ki (Cruzipain [2]): 180 nM
CCn1cnc2c(Nc3cc(F)cc(F)c3)nc(C#N)nc21 | 0.2 | < 6 | 6000 | 23.4 | 126 | 14500 | Non-toxic | 72400 | 15.8 | 10 | 44.7 | 34.7 | 933 | Non-toxic | 240 | Non-toxic | 117 | IC50 (Cathepsin B): 10700 nM; IC50 (Beta-secretase 1): 63100 nM; Activity (Trypanosoma cruzi): inactive; pIC50 [7]: 4.19; IC50 (Proteinase K): 74100 nM; IC50 (Caspase-4): 33100 nM; IC50 [8]: 74100 nM
CCNc1nc(C#N)nc2c1ncn2-c1cc(F)cc(F)c1 |  |  |  | 50.1 | 646 | 178000 | Non-toxic | 135000 | 105 | 251 | 33.1 | 589 | 316 | Non-toxic | 70800 | Non-toxic | 562 | pIC50 [9]: 4.3; IC50 (Caspase-1): 70800 nM
N#Cc1nc(Nc2cc(F)cc(F)c2)c2ncn(CC(F)F)c2n1 |  |  |  |  |  |  |  |  |  | 13 |  |  |  |  |  |  | 7940 | IC50 (Neutrophil elastase): 85100 nM; IC50 (Cathepsin G): 148000 nM; pIC50 [10]: 4.19
